Columns and labels:
Assay type in all cases: functional
Mus musculus [1] = species: Mus musculus; assay: Cures is the number of survivors of the total treated mice (20) with B-16 melanoma, at 60 days.
How it was run: (§1)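 BDF1 mice were implanted ip with a homogenate from 0.05 g of B-16 melanoma and dosed ip on days 1-9. Cures are survivors over total at 60 days.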

Mus musculus [2] = assay: Percent increase in median life span of BDF1 mice with B-16 melanoma at dose 3 mg/kg administered intraperitoneally; range 116-129%, 1-9 days of ip treatment relative to tumor inoculation; conditions: BDF1, B16, ip, route intraperitoneal
How it was run: (§2)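 BDF1 mice were implanted ip with a homogenate from 0.05 g of B-16 melanoma. Ip dosing ran on days 1-9, starting 24 h after implant, in dose-response studies following NCI protocols. The read-out was percent increase in life span (ILS). T/C ≥125% was taken as significant.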

Mus musculus [3] = species: Mus musculus; assay: Cures is the number of survivors of the total treated mice (6) with L-1210 leukemia, at 30 days.
Mus musculus [4] = assay: Percent increase in median life span of BDF1 mice with Colon 26 at dose 6.2 mg/kg administered intraperitoneally; 1, 5, 9 days of ip treatment relative to tumor inoculation; conditions: BDF1, Colon 26, ip, 216 h, route intraperitoneal
Mus musculus [5] = species: Mus musculus; assay: Cures is the number of survivors of the total treated mice (10) with advanced B-16 melanoma, at 30 days.
Mus musculus [6] = assay: Percent increase in median life span of BDF1 mice with advanced B-16 melanoma at dose 6.2 mg/kg administered intraperitoneally; 5, 9, 13 days of ip treatment relative to tumor inoculation; conditions: B16, ip, 312 h, route intraperitoneal
Mus musculus [7] = species: Mus musculus; assay: Cures is the number of survivors of the total treated mice (10) with Colon 26, at 60 days.
Mus musculus [8] = species: Mus musculus; assay: Cures is the number of survivors of the total treated mice (18) with P-388 leukemia, at 30 days.
How it was run: (§3)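 BDF1 or CDF1 mice given 10^6 ascitic P-388 leukemia cells ip, then treated ip on days 1, 5 and 9. Cures are survivors over total treated at 30 days.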

Mus musculus [9] = assay: Percent increase in median life span of BDF1 mice with P-388 leukemia at dose 6.25 mg/kg administered intraperitoneally; 1, 5, 9 days of ip treatment relative to tumor inoculation; conditions: BDF1, P388, ip, 216 h, route intraperitoneal
How it was run: (§4)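 BDF1 or CDF1 mice given 10^6 ascitic leukemia cells ip, then dosed ip on days 1, 5 and 9. Read-out is percent increase in life span versus untreated controls. Cures were scored as survivors/total at 30 days; when cures reached 50% or more, the run was extended until a specific ILS could be calculated. T/C ≥125% counted as significant.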

Mus musculus [10] = assay: Percent increase in median life span of BDF1 mice with L-1210 leukemia at dose 6.2 mg/kg administered intraperitoneally; 1, 5, 9 days of ip treatment relative to tumor inoculation; conditions: BDF1, L1210, ip, 216 h, route intraperitoneal; how it was run: as §4
Mus musculus [11] = species: Mus musculus; assay: Number of survivors of the total treated mice with B-16 melanoma, at 60 days.; how it was run: as §1
Mus musculus [12] = species: Mus musculus; assay: Cures is the number of survivors of the total treated mice (6) with P-388 leukemia, at 60 days.
Mus musculus [13] = assay: Percent increase in median life span of BDF1 mice with P-388 leukemia at dose 12.5 mg/kg administered intraperitoneally; conditions: BDF1, P388, ip, route intraperitoneal
Mus musculus [14] = species: Mus musculus; assay: Anticancer activity measured as the number of survivors of the total treated mice with P-388 leukemia at 30 days.; how it was run: as §3
Mus musculus [15] = assay: Percent increase in median life span of BDF1 mice with B-16 melanoma at dose 6.25 mg/kg administered intraperitoneally; conditions: BDF1, B16, ip, route intraperitoneal; how it was run: as §2
Mus musculus [16] = species: Mus musculus; assay: Cures is the number of survivors of the total treated mice (10) with B-16 melanoma, at 60 days; how it was run: as §1
Mus musculus [17] = assay: Percent increase in median life span of BDF1 mice with P-388 leukemia at dose 3.1 mg/kg administered intraperitoneally; conditions: BDF1, P388, ip, route intraperitoneal

## CN(C)C(=N)N/N=C/c1c2ccccc2c(/C=N/N=C(\N)N(C)C)c2ccccc12
Mus musculus [1]
  Cures: 2
Mus musculus [2]
  ILS at 3 mg/kg: 125%
Mus musculus [3]
  Cures: 0
Mus musculus [4]
  ILS at 6.2 mg/kg: 167%
Mus musculus [5]
  Cures: 2
Mus musculus [6]
  ILS at 6.2 mg/kg: 41%
Mus musculus [7]
  Cures: 1
Mus musculus [8]
  Cures: 3
Mus musculus [9]
  ILS at 6.25 mg/kg: 103%
Mus musculus [10]
  ILS at 6.2 mg/kg: 100%

## C(=N\NC1=NCCN1)/c1c2ccccc2c(/C=N/NC2=NCCN2)c2c1ccc1ccccc12.Cl.Cl
Mus musculus [11]
  Cures: 0
Mus musculus [12]
  Cures: 1
Mus musculus [13]
  ILS at 12.5 mg/kg: 90%

## CCc1ccc2c(/C=N/NC3=NCCN3)c3ccccc3c(/C=N/NC3=NCCN3)c2c1.Cl.Cl
Mus musculus [14]
  Cures: 0
Mus musculus [15]
  ILS at 6.25 mg/kg: 97%
Mus musculus [16]
  Cures: 1
Mus musculus [17]
  ILS at 3.1 mg/kg: 64%

Reference: ChEMBL document CHEMBL1122207, “Antitumor agents. 2. Bisguanylhydrazones of anthracene-9,10-dicarboxaldehydes” (1982)
